Experimental data taken from ChEMBL document CHEMBL1131504, “(Z)- and (E)-2-((hydroxymethyl)cyclopropylidene)methyladenine and -guanine. New nucleoside analogues with a broad-spectrum antiviral activity” (J Med Chem, 1998).

Legend:
MEF [1] = experiment: Cytotoxicity on stationary MEF cells at time of MCMV plaque enumeration in cells not effected by the virus.; format: functional, cell-based; conditions: Mus musculus
Summary of the method: (§1)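 Visual cytotoxicity scored microscopically on stationary HFF or MEF cells not affected by virus, at the time of HCMV or MCMV plaque enumeration.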

CCRF-CEM [2] = experiment: Cytotoxicity was measured on CEM cells infected with Herpes Simplex virus […]; format: functional, cell-based; conditions: Homo sapiens
HFF [3] = experiment: Compound was tested against HFF cells infected with herpes simplex virus type 2 (HSV-2) by cytopathic effect inhibition assay; format: functional, cell-based; conditions: Homo sapiens
Summary of the method: (§2)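 HFF cells (low passage) seeded 24 h before in MEM + 10% FBS; drug in MEM + 2% FBS, serial 1:5 dilutions in triplicate, 1 h pre-incubation, then HSV-1 or HSV-2 at 1000 pfu/well. Incubated 3 days at 37 °C, crystal violet/ethanol/formaldehyde stain, absorbance at 630 nm; IC50 by linear regression of % inhibition vs log concentration.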

Daudi [4] = experiment: Cytotoxicity on Daudi cells at time of […] in cells not effected by the virus.; format: functional, cell-based; conditions: Homo sapiens
CEM-SS = experiment: Cytotoxicity on CEM-SS cells; format: functional, cell-based; conditions: Homo sapiens
Summary of the method: (§3)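 Visual cytotoxicity: microscopic inspection of stationary uninfected CEM or CEM-SS cells from suspension cultures.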

CCRF-CEM [5] = experiment: Inhibitory concentration against mitochondrial DNA synthesis CEM cells; format: functional, cell-based; conditions: Homo sapiens
Summary of the method: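 CEM cells (2 × 10^5/mL) in RPMI 1640 + 10% dialyzed FBS with compound, re-split with fresh drug on days 4 and 6. On day 8, 1 × 10^5 cells lysed with RNase A and proteinase K, slot-blotted, probed with a mitochondrial DNA-specific probe.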

HFF [6] = experiment: Inhibitory concentration against human cytomegalovirus replication in HFF cells was determined by plaque reduction assay; format: functional, cell-based
Summary of the method: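 HFF cells infected with HCMV Towne (~100 pfu/cm2). After adsorption, drug added to duplicate wells at four to eight concentrations; 8–10 days at 37 °C, crystal violet stain, microscopic plaques counted. % plaque reduction vs no-drug control; IC50 by linear regression vs log concentration.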

Vero [7] = experiment: Compound was tested against vero cells infected with herpes simplex virus type 2 (HSV-2); format: functional, cell-based; conditions: Chlorocebus sabaeus
Summary of the method: (§4)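 Confluent Vero monolayers (RPMI + 5% FBS + 0.1% methylcellulose) infected 1 h with HSV-1 KOS or HSV-2 333 at 20 or 100 pfu/well. Drug overlay in RPMI + 2% dialyzed FBS + 0.1% methylcellulose, 48–72 h at 37 °C, 5% CO2. Crystal violet stain, plaques counted; IC50 by linear regression of % inhibition vs log concentration.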

[8] = Cytotoxicity on H-1 cells at time of HCMV plaque enumeration in cells not effected by the virus.; format: functional, cell-based; conditions: Homo sapiens
HFF [9] = experiment: Inhibitory concentration against herpes simplex virus type 1 (HSV-1) infected HFF cells was determined by cytopathic effect inhibition assay; format: functional, cell-based; conditions: Homo sapiens; summary of the method: as §2
MEF [10] = experiment: Inhibitory concentration against murine cytomegalovirus replication in MEF cells was determined by plaque reduction assay; format: functional, cell-based; conditions: Mus musculus
Summary of the method: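 MEF cells plated 2 days earlier and infected with MCMV (20–30 plaques/well) for 1 h. Six 1:5 drug dilutions in MEM + 2% FBS, duplicate wells, 7 days at 37 °C, 1.5% neutral red stain, plaques counted; IC50 by linear regression vs log concentration.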

HFF [11] = experiment: Inhibitory concentration against human cytomegalovirus replication in HFF cells was determined by yield reduction assay; format: functional
Summary of the method: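 HFF cells (12 500/well) infected with HCMV at moi 0.5–1 and exposed to compound in duplicate at 100 to 0.14 μM for 4 days at 37 °C. After freeze–thaw, supernatants serially diluted onto fresh HFF monolayers and plaques titered; IC90 reported.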

Human alphaherpesvirus 1 = experiment: Inhibitory concentration against herpes simplex virus type 1 (HSV-1) was determined by enzyme-linked immunosorbent assay (ELISA); format: functional, organism-based
HFF [12] = experiment: Cytotoxicity on stationary HFF cells at time of HCMV plaque enumeration in cells not effected by the virus.; format: functional, cell-based; conditions: Homo sapiens; summary of the method: as §1
Daudi [13] = experiment: Inhibitory concentration against epstein-barr virus (EBV) infected daudi cells was determined; format: functional, cell-based; conditions: Homo sapiens
Summary of the method: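 Daudi cells infected with P3HR-1 EBV at 0.1–0.2 moi for 45 min at 37 °C, washed, then incubated 48 h with serially diluted drug in RPMI-1640. Acetone-fixed cells stained with anti-VCA monoclonal antibody and FITC anti-mouse IgG, Evans Blue counterstain; 500 cells counted, VCA-positive fraction used for IC50.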

KB = experiment: Cytotoxicity was evaluated by measuring the inhibition of KB cell growth.; format: functional, cell-based; conditions: Homo sapiens
Summary of the method: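 KB cells at 3000–5000/well, overnight at 37 °C, compound added in triplicate at eight concentrations. Growth over 48 h (two population doublings), then ethanol fixation, 0.1% crystal violet stain, eluted dye read at 570 nm; quadruplicate assays. IC50 by linear regression of % inhibition vs log concentration.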

HepG2 = experiment: Inhibitory concentration against hepatitis B virus infected 2.2.15 cells; format: functional, cell-based; conditions: Homo sapiens
Summary of the method: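 HBV-producing 2.2.15 cells in MEM + 10% FBS; compounds added on days 6 and 9, 6 days of exposure. Virions in the medium precipitated with PEG/NaCl, DNA extracted, run on 0.8% agarose, Southern blotted with 32P HBV probe, quantified by densitometry.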

Vero [14] = experiment: Inhibitory concentration against herpes simplex virus type 1 (HSV-1) infected vero cells was determined; format: functional, cell-based; conditions: Chlorocebus sabaeus; summary of the method: as §4
HFF [15] = experiment: Inhibitory concentration against human cytomegalovirus replication in HFF cells was determined by cytopathic effect inhibition assay; format: functional, cell-based
Summary of the method: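 HFF cells seeded 24 h before; serial 1:5 drug dilutions in MEM + 2% FBS in triplicate, 1 h, then 2500 pfu/well CMV. Incubated 14 days at 37 °C with 50 μL MEM added on day 7; crystal violet stain, read at 630 nm. IC50 from regression.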

HFF [16] = experiment: IC50 value was evaluated by measuring the %inhibition of Varicella Zoster virus(VZV) infected HFF cells using plaque reduction assay.; format: functional, cell-based; conditions: Homo sapiens
Summary of the method: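 HFF cells plated 2 days earlier and infected with VZV (20–30 plaques/well) for 1 h. Six 1:5 drug dilutions in MEM + 2% FBS, no antibody overlay, duplicate wells; extra medium on day 5, 10 days total at 37 °C. Neutral red stain, plaques counted; IC50 from regression.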

[17] = Inhibitory concentration against epstein-barr virus (EBV) infected H-1 cells was determined; format: functional, cell-based; conditions: Homo sapiens
Summary of the method: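 H-1 cells (high-yield EBV producer from P3HR-1) kept in log growth, seeded at 2 × 10^5/well with drug in RPMI 1640 + 10% dialyzed FBS for 5 days at 37 °C. Lysates treated with RNase A and proteinase K, slot-blotted, probed with 32P EBV EcoRI C fragment; normalized to Alu DNA vs untreated cells by densitometry.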

HFF [18] = experiment: IC50 value was evaluated by measuring the %inhibition of Human Herpes Virus 6(HHV-6) infected […] cells using ELISA assay; format: functional, cell-based
CCRF-CEM [19] = experiment: Cytotoxicity on CEM cells; format: functional, cell-based; conditions: Homo sapiens; summary of the method: as §3

| SMILES | IC50 (CCRF-CEM [2]) [µM] | IC50 (HFF [3]) [µM] | IC50 (Daudi [4]) [µM] | IC50 (CEM-SS) [µM] | IC50 (CCRF-CEM [5]) [µM] | IC50 (HFF [6]) [µM] | IC50 (Vero [7]) [µM] | IC50 [8] [µM] | IC50 (HFF [9]) [µM] | IC90 (HFF [11]) [µM] | IC50 (Human alphaherpesvirus 1) [µM] | IC50 (HFF [12]) [µM] | IC50 (Daudi [13]) [µM] | IC50 (KB) [µM] | IC50 (HepG2) [µM] | IC50 (Vero [14]) [µM] | IC50 (HFF [15]) [µM] | IC50 (HFF [16]) [µM] | IC50 [17] [µM] | IC50 (HFF [18]) [µM] | also measured |
| --- | --- | --- | --- | --- | --- | --- | --- | --- | --- | --- | --- | --- | --- | --- | --- | --- | --- | --- | --- | --- | --- |
| Nc1nc(O)c2ncn(/C=C3/CC3CO)c2n1 (stereo not drawn) [SYNGUANOL] | > 100 | > 413 | > 214 | > 100 | > 100 | 2.1 | > 100 | > 50 | 61.7 | 1.8 | 100 | > 100 | 5.6 | > 100 | 10 | 85 | 0.04 | 61.3 | 0.3 | 42.5 | IC50 (MEF [1]): > 429 µM; IC50 (MEF [10]): 0.3 µM |
| Nc1nc2c(ncn2COC(CO)CO)c(=O)[nH]1 [GANCICLOVIR] |  |  |  |  |  | 7.4 |  |  |  | 1.6 |  |  |  |  |  |  | 2.6 |  |  |  | IC50 (MEF [10]): 3.4 µM |
| Nc1nc(O)c2ncn(/C=C3\CC3CO)c2n1 (stereo not drawn) | > 100 | > 413 | > 206 | > 100 | > 100 | > 100 | > 100 | > 50 | > 413 |  | 100 | > 100 | > 206 | > 100 | > 10 | > 100 | > 413 | 263 | > 50 | > 100 |  |
| Nc1ccn([C@H]2CC[C@@H](CO)O2)c(=O)n1 [ZALCITABINE] |  |  |  |  | 0.07 |  |  |  |  |  |  |  |  |  | 1.4 |  |  |  |  |  | IC50 (CCRF-CEM [19]): 10 µM |
| Nc1nc(Cl)c2c(ncn2/C=C2/CC2CO)n1 (stereo not drawn) | 80 | > 79.5 | > 199 | > 100 | > 50 | 5 | 55 | > 50 | > 79.5 | 0.8 | 31 | > 100 | 1.2 | > 100 | > 10 | 52 | 5.6 | > 518 | 0.7 | 50 | IC50 (MEF [1]): 270 µM; IC50 (MEF [10]): 0.3 µM |
| Nc1ncnc2c1ncn2/C=C1\CC1CO (stereo not drawn) | > 100 | 395 | > 230 | > 100 | > 50 | > 100 | > 100 | > 50 | 36 | > 100 | > 100 | > 100 | 71.4 | > 100 | > 10 | > 100 | 395 | 90.2 | 3 | > 100 |  |
| Nc1ncnc2c1ncn2/C=C1/CC1CO (stereo not drawn) | > 100 | 10.6 | 368 | > 100 | > 50 | 2.1 | 59 | > 50 | < 0.14 | 1.1 | 33 | > 100 | 3.2 | 78 | 2 | 28 | 1 | 2.5 | 0.2 | 14 | IC50 (MEF [1]): > 92 µM; IC50 (MEF [10]): 2.1 µM |
| Nc1nc(Cl)c2ncn(/C=C3\CC3CO)c2n1 (stereo not drawn) | 60 | > 79.5 | > 199 | > 100 |  | > 100 | > 100 | < 50 | > 79.5 | 11 | > 100 |  | 143 | > 100 | > 10 | 95 | > 79.5 |  | > 10 |  |  |
